Measured values taken from the RNAGym collection of RNA variant scans (doi:10.1126/science.aae0568).
Fewer inactive variants are shown than the library holds.

B1: tRNA (parent)
chain: GUUCCGUUGGCGUAAUGGUAACGCGUCUCCCUCCUAAGGAGAAGACUGCGGGUUCGAGUCCCGUACGGAACG

Variants of: B1
Assay: yeast fitness relative to wild type (ratio to wild type); higher = fitter; tRNA-Arg(CCU), competitive growth, 37 C, YPD
Procedure, shortened: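 Start and end populations of a pooled competition were compared by 100-nucleotide paired-end sequencing of gene amplicons. The Saccharomyces cerevisiae strains carried tRNA-Arg(CCU) gene variants at the native genomic locus, synthesised with a 3% per-site mutation rate at 69 sites, and competed in YPD at 37°C for 24 hours in six parallel replicates. Darwinian fitness relative to wild type was based on the change in genotype frequencies. Genotypes required ≥ 100 starting reads, and estimates < 0.5 were set to 0.5.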

Point of comparison: A21U A69C, yeast fitness 0.827. Against it:
- A21G C22G C49U G51A — lower, 0.603
- A21U C55G C60A C61G C66G — lower, ≤ 0.5
- A21U C22A C29G C55A U59C — lower, 0.647
- A21U U28G C55A G58A — lower, ≤ 0.5
- A21U G56A — lower, 0.646
- A21G U35C A65U — lower, ≤ 0.5
- A21U C27U C34A — lower, 0.774
- A21G C62G — higher, 1.02
- A21U C33G A70U — lower, ≤ 0.5
- A21U A36G C55A G67C — lower, ≤ 0.5
- A21G U53A A57U A65U — lower, 0.52
- A21G G58C — higher, 1.01
- A21U C30U A40C U59C C62U G67U — lower, 0.554
- A21U U32C C49U A57C — lower, 0.595
- A21G A45C A69U — lower, 0.762
- A21U U47G U59A — lower, ≤ 0.5
- C22A C24G A36C C66U — lower, 0.692
- A21U U26G A70C — lower, 0.729
- C22A A36G G41A — lower, 0.548
- A21G U47A G68A — lower, 0.685
- A21U C55A A65C — lower, ≤ 0.5
- C22A C24U G44C G48A — lower, ≤ 0.5
- A21G C29U G41C — lower, 0.562
- A21G U53A U54A — lower, ≤ 0.5
- A21G G23C C31U C34G A43G A45C A57U — lower, 0.574
- A21U C22A G38C U54G C60A — higher, 0.846
- A21G C30A C55A — lower, ≤ 0.5
- A21U C30U A36G G44A — lower, ≤ 0.5
- A21U C22U U59C — lower, ≤ 0.5
- A21U A36G C49A G63A — lower, ≤ 0.5
- A21G G23A A57C A65C A70C — lower, ≤ 0.5
- A21U G25A C62A — lower, ≤ 0.5
- A21U A42U — lower, 0.792
- A21U A42G — lower, 0.583
- C22A C24G A36G G39C C55U C66U — lower, 0.513
- A21U U26G G44A — lower, 0.511
- C22A C27G U28A C30A C34G G48C — lower, ≤ 0.5
- A21G A65G — higher, 1.01
- A21U U28A U35G G58A C62G — lower, ≤ 0.5
- C22A A57G — higher, 0.916
- A21G C24G A37U — lower, 0.573
- A21U U26A A37C C62G — lower, ≤ 0.5
- A21G G50C G52C — lower, ≤ 0.5
- A21U C22U G48C A65G — lower, ≤ 0.5
- A21U U53C U54G — lower, ≤ 0.5
- A21U A45G C49A — lower, ≤ 0.5
- A21U C30A U32A U35G G67A — lower, ≤ 0.5
- C22A A43U C60A A65G — lower, 0.683
- A21U A42U A57G — lower, 0.548
- A21U C33G A57C — lower, ≤ 0.5
- A21U C22U U26C — lower, ≤ 0.5
- C22A C27G A43U C60A — lower, 0.557
- A21G A43C C60A — lower, ≤ 0.5
- A21U C31A C34A G39C C61A — lower, ≤ 0.5
- A21G G25A A42C — lower, 0.707
- A21G C29A C46U U59C — lower, ≤ 0.5
- A21G C24U G51C — lower, ≤ 0.5
- A21G G25C C27G A42C G68C — lower, ≤ 0.5
- A21U U64C — lower, 0.775
- A21U G25A G56U — lower, ≤ 0.5
- A21U A43C C62U A65U — lower, ≤ 0.5
- A21G C27U A70G — lower, 0.792
- A21G C27U A69C — lower, 0.781
- A21U G52A A65U — lower, ≤ 0.5
- A21U C46U C49U U54A — lower, ≤ 0.5
- A21U A42G C55U A70C — lower, 0.603
- A21U C30U U32A G68C — lower, ≤ 0.5
- A21G G25A G39C C62U — lower, ≤ 0.5
- A21G U59A A69G — lower, ≤ 0.5
- A21G G67U A69C — lower, 0.528
- A21G C49U G63A — lower, 0.804
- A21G U53A — lower, 0.651
- A21U C29G G63A — lower, 0.618
- A21U U26C C60U — lower, ≤ 0.5
- A21G G56C A65G — lower, 0.583
- A21G C60U — lower, 0.713
- A21G C60A — lower, 0.577
- A21U A43U C49G — lower, ≤ 0.5
- A21U U28A A40U A45U — higher, 0.878
- A21G U53A U54C C61G — lower, 0.718
- A21U G23C A36U — lower, ≤ 0.5
- A21U A43G G44C — lower, ≤ 0.5
- C22A A37U G44A A70G — lower, ≤ 0.5
- A21G G50A — higher, 1.14
- A21G G50C — lower, 0.76
- A21U C27G C33G A69U — lower, ≤ 0.5
- A21U A36G A43U — lower, 0.729
- A21G C49A G56A — lower, 0.533
- A21U U32G G48C G68C — lower, ≤ 0.5
- A21G G23A C27G A37U G44A C49U G63C — lower, ≤ 0.5
- A21U U28C C29G C49G A70U — lower, ≤ 0.5
- C22A C27A U59C — lower, 0.586
- A21U C24G C62G C66U — lower, ≤ 0.5
- A21U G63A — higher, 0.856
- A21G C61U A70G — lower, 0.761
- A21G C61U A70U — lower, 0.776
- A21G U26A C34U G50C C62U — lower, ≤ 0.5
- A21G C22G G25A G63A A69U — lower, ≤ 0.5
- A21G G25C C61G G68U — lower, ≤ 0.5
- A21U C27A G41C G44A C55U C62G — lower, 0.648
- C22A A43G — lower, 0.809
- C22A A43C — lower, 0.694
- A21G C27A A37U G63C — lower, ≤ 0.5
- A21U G52C A57G C61U — lower, ≤ 0.5
- A21U A45U — lower, 0.676
- A21U A43U — higher, 0.901
- A21U A36G — lower, 0.804
- A21U A36C — lower, ≤ 0.5
- A21G U59A U64A — lower, ≤ 0.5
- A21G G39C A69C — lower, 0.536
- A21U C24U U26A A43U — lower, 0.668
- A21G G44C G63C — lower, ≤ 0.5
- A21G C22A A40U C61U — lower, 0.507
- A21U U53C A57C — lower, 0.619
- A21U C22G C55A G56C G67C — lower, ≤ 0.5
- C22A A45C C66A — lower, ≤ 0.5
- C22A A45C C66G — lower, 0.691
- A21G C33A A65C A70C — lower, 0.54
- A21G C22U A57G — lower, 0.614
- A21G C29G C46U C60U G67C — lower, ≤ 0.5
- A21U C34A — lower, 0.573
- A21U C34G — lower, 0.597
- A21G G38C — lower, 0.674
- A21G C29A A69C — lower, ≤ 0.5
- A21G C55U — lower, 0.704
- A21G C27A A36U A40G G52C G67A — lower, ≤ 0.5
- A21G C22A C49A G56C — lower, ≤ 0.5
- A21G C34A — lower, 0.646
- A21G G48C C66U G67C A70G — lower, ≤ 0.5
- A21G G56A G67A — lower, 0.654
- C22A C24G A36G G39C C55U — lower, ≤ 0.5
- A21U C33G C55U — lower, ≤ 0.5
- A21G C22A G56A A65C — lower, 0.528
- A21U C31G U32A — lower, 0.585
- A21G A70C — higher, 0.993
- C22A A36G A42G — lower, ≤ 0.5
- A21U G52C — lower, ≤ 0.5
- A21U C46U C55A G56C — lower, ≤ 0.5
- A21U A45U G50C U64G — lower, ≤ 0.5
- A21U C24U A37C — lower, 0.683
- C22A A70U — higher, 1.01
- C22A A70C — higher, 0.877
- C22A A70G — higher, 0.948
- A21U A40G A57U C60G G68C — lower, ≤ 0.5
- A21G C46G — higher, 0.987
- A21U G50A C62G — lower, 0.601
- A21U A40U — lower, 0.728
- A21U U32G G51C C61U — lower, 0.541
- A21G C22A G25A C46U U54A — lower, ≤ 0.5
- C22A C24A U54A — lower, ≤ 0.5
- A21U A36U A65G — lower, 0.589
- C22A A69C A70G — lower, 0.638
- A21U C30G U32C — lower, ≤ 0.5
- A21U U32G A37G A45G C55A — lower, ≤ 0.5
- A21U C24U A57U A65C A69C — lower, ≤ 0.5
- A21U G41C A43C C49A C62U — lower, ≤ 0.5
- A21G G41A — higher, 0.995
- A21U C33G A42G G44A — lower, 0.541
- A21U C62G — lower, 0.586
- A21U C30G G48A — lower, ≤ 0.5
- A21G C29G G58C A70C — lower, ≤ 0.5
- A21U U59A — lower, 0.587
- A21U G23A C49A — lower, ≤ 0.5
- A21U A45U G51A C55G A65C — lower, ≤ 0.5
- A21U C33G A42G G44A C61U C66U — lower, ≤ 0.5
- A21G C29G C62U — lower, 0.651
